Results: ChEMBL document CHEMBL1123602, “Synthesis and biological properties of N3-(4-methoxyfumaroyl)-L-2,3-diaminopropanoic acid dipeptides, a novel group of antimicrobial agents” (1987)
In brackets after ≈: the same amount, converted by molar mass.

Assays:
Staphylococcus aureus = assay: Antimicrobial activity against the strain of Staphylococcus aureus (209P); format: functional
In short: (§1)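 Agar dilution MIC on minimal agar Davis medium with 0.1% yeast extract and 0.1% casamino acids containing compound at 200 to 0.2 μg/mL (twofold steps). Cells at 10⁵ cfu/mL were loop-applied to the surface and incubated 24 h at 37 °C. Plates were read visually; MIC is the lowest concentration giving complete growth inhibition.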

Candida albicans [1] = assay: Antimicrobial activity against the strain of Candida albicans(AMB 25); format: functional
In short: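 MIC by serial twofold dilution, 200 to 0.2 μg/mL, in YNB with 1% glucose. The inoculum was 10⁴ cfu/mL of an overnight culture grown in the same medium, incubated 48 h at 30 °C. Growth was read turbidimetrically; MIC is the lowest concentration giving complete growth inhibition.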

Bacillus pumilus [2] = assay: Antimicrobial activity against the strain of Bacillus pumilus(1697); format: functional; in short: as §1
Escherichia coli = assay: Antimicrobial activity against the strain of Escherichia coli(ATCC 9637); format: functional; in short: as §1
Shigella sonnei [3] = assay: Antimicrobial activity against the strain of Shigella sonnei(433); format: functional; in short: as §1
Candida albicans [4] = assay: Antifungal activity against Candida albicans ATCC 26278 strain in YNB medium after incorporation of 10 ug per disk.; format: functional
In short: (§2)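 C. albicans disk diffusion. YNB medium with 1% glucose and 1% agar was seeded with 10⁴ cfu/mL cells from an overnight Sabouraud culture and poured into dishes. Water-dissolved peptide was loaded onto 6.35-mm paper disks, which were placed on the agar. Zones of inhibition were measured after 48 h at 30 °C.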

Candida albicans [5] = assay: Antifungal activity against Candida albicans ATCC 26278 strain in YNB medium after incorporation of 20 ug per disk.; format: functional; in short: as §2
Candida albicans [6] = assay: Activity against Candida albicans ATCC 26278 strain in YNB medium after incorporation of 20 ug per disk expressed as zone size; format: functional; in short: as §2
Candida albicans [7] = assay: Activity against Candida albicans ATCC 26278 strain in YNB medium after incorporation of 10 ug per disk expressed as zone size; format: functional; in short: as §2
Candida albicans [8] = assay: Antifungal activity against Candida albicans ATCC 26278 strain in medium after incorporation of 10 nmol of Met-Val dipeptide antagonist per disk.; format: functional
In short: (§3)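 Disk diffusion with the antagonist (GlcNAc or dipeptide) applied to the same 6.35-mm disk as the FMDP dipeptide. Base layer is YNB with 1% glucose and 1% agar, seeded with 10⁴ cfu/mL C. albicans from an overnight Sabouraud culture. Peptides were dissolved in water. Inhibition zones were measured after 48 h at 30 °C.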

Candida albicans [9] = assay: Antifungal activity against Candida albicans ATCC 26278 strain in medium after incorporation of 10 nmol of Leu-Met dipeptide antagonist per disk.; format: functional; in short: as §3
Candida albicans [10] = assay: Antifungal activity against Candida albicans ATCC 26278 strain in medium after incorporation of 10 nmol of GlcNAc antagonist per disk.; format: functional; in short: as §3
Shigella sonnei [11] = assay: Antibacterial activity against Shigella sonnei 433 strain in medium after incorporation of 10 nmol of Leu-Met dipeptide antagonist per disk.
Shigella sonnei [12] = assay: Antibacterial activity against Shigella sonnei 433 strain in medium after incorporation of 10 nmol of Met-Val dipeptide antagonist per disk.
Bacillus pumilus [13] = assay: Antibacterial activity against Bacillus pumilus CCM 1697 strain in medium*after incorporation of 10 nmol of GlcNAc antagonist per disk.
Bacillus pumilus [14] = assay: Antibacterial activity against Bacillus pumilus CCM 1697 strain in medium after incorporation of 10 nmol of Leu-Met dipeptide antagonist per disk.
Shigella sonnei [15] = assay: Antibacterial activity against Shigella sonnei 433 strain in medium after incorporation of 10 nmol of GlcNAc antagonist per disk.
Bacillus pumilus [16] = assay: Antibacterial activity against Bacillus pumilus CCM 1697 strain in medium after incorporation of 10 nmol of Met-Val dipeptide antagonist per disk.

| Compound | MIC (Staphylococcus aureus) [µg/mL] | MIC (Candida albicans [1]) [µg/mL] | MIC (Bacillus pumilus [2]) [µg/mL] | MIC (Escherichia coli) [µg/mL] | MIC (Shigella sonnei [3]) [µg/mL] | further results |
| --- | --- | --- | --- | --- | --- | --- |
| Nc1nc(=O)[nH]cc1F [FLUCYTOSINE] | – | – | – | – | – | Zone size (Candida albicans [4]): 35 mm; Zone size (Candida albicans [5]): 39 mm |
| C[C@@H]([C@H](N)C(=O)N[C@H](C(=O)O)[C@H]1O[C@@H](n2ccc(=O)[nH]c2=O)[C@H](O)[C@@H]1O)[C@H](O)c1ccc(O)cn1.C[C@@H]([C@H](N)C(=O)N[C@H](C(=O)O)[C@H]1O[C@H](n2cc(C=O)nc2O)[C@H](O)[C@@H]1O)[C@H](O)c1ccc(O)cn1 | – | – | – | – | – | Zone size (Candida albicans [6]): 28 mm; Zone size (Candida albicans [7]): 25 mm |
| COC(=O)/C=C/C(=O)NC[C@@H](NC(=O)CN)C(=O)O | > 200 | 12.5 (≈ 45.7 µM) | 25 (≈ 91.5 µM) | > 100 | 50 (≈ 183 µM) | – |
| COC(=O)/C=C/C(=O)NC[C@@H](N)C(=O)N[C@H](C(=O)O)C(C)C | 100 (≈ 317 µM) | 6.25 (≈ 19.8 µM) | > 200 | > 200 | > 200 | – |
| COC(=O)/C=C/C(=O)NC[C@@H](NC(=O)[C@@H](N)CCCCN)C(=O)O | > 200 | > 200 | 100 (≈ 290 µM) | > 200 | > 200 | – |
| COC(=O)/C=C/C(=O)NC[C@@H](NC(=O)[C@@H](N)Cc1ccccc1)C(=O)O | 100 (≈ 275 µM) | 12.5 (≈ 34.4 µM) | 6.25 (≈ 17.2 µM) | > 200 | 12.5 (≈ 34.4 µM) | – |
| Clc1ccc(COC(Cn2ccnc2)c2ccc(Cl)cc2Cl)c(Cl)c1 (stereo unspecified) [MICONAZOLE] | – | – | – | – | – | Zone size (Candida albicans [6]): 32 mm; Zone size (Candida albicans [7]): 27 mm |
| COC(=O)/C=C/C(=O)NC[C@@H](NC(=O)[C@@H](N)CC(C)C)C(=O)O | 12.5 (≈ 38 µM) | 0.8 (≈ 2.43 µM) | 1.56 (≈ 4.74 µM) | 100 (≈ 304 µM) | 1.56 (≈ 4.74 µM) | Zone size (Candida albicans [4]): 39 mm; Zone size (Candida albicans [8]): 0 mm; Zone size (Candida albicans [9]): 0 mm; Zone size (Candida albicans [10]): 0 mm; Zone size (Candida albicans [5]): 41 mm |
| Clc1ccccc1C(c1ccccc1)(c1ccccc1)n1ccnc1 [CLOTRIMAZOLE] | – | – | – | – | – | Zone size (Candida albicans [4]): 17 mm; Zone size (Candida albicans [5]): 21 mm |
| COC(=O)/C=C/C(=O)NC[C@@H](N)C(=O)N[C@@H](Cc1ccc(O)cc1)C(=O)O | > 200 | 25 (≈ 65.9 µM) | > 200 | > 200 | > 200 | – |

Continued, in another order:

| MIC (Staphylococcus aureus) [µg/mL] | MIC (Candida albicans [1]) [µg/mL] | MIC (Bacillus pumilus [2]) [µg/mL] | MIC (Escherichia coli) [µg/mL] | MIC (Shigella sonnei [3]) [µg/mL] | Compound | further results |
| --- | --- | --- | --- | --- | --- | --- |
| 50 (≈ 174 µM) | 0.8 (≈ 2.78 µM) | 1.56 (≈ 5.43 µM) | 100 (≈ 348 µM) | 3.12 (≈ 10.9 µM) | COC(=O)/C=C/C(=O)NC[C@@H](NC(=O)[C@H](C)N)C(=O)O | – |
| 12.5 (≈ 39.6 µM) | 0.4 (≈ 1.27 µM) | 0.4 (≈ 1.27 µM) | 100 (≈ 317 µM) | 3.12 (≈ 9.89 µM) | CCC[C@H](N)C(=O)N[C@H](CNC(=O)/C=C/C(=O)OC)C(=O)O | Zone size (Candida albicans [4]): 40 mm; Zone size (Candida albicans [5]): 42 mm |
| 12.5 (≈ 39.6 µM) | 1.56 (≈ 4.95 µM) | 0.8 (≈ 2.54 µM) | 100 (≈ 317 µM) | 1.56 (≈ 4.95 µM) | COC(=O)/C=C/C(=O)NC[C@@H](NC(=O)[C@@H](N)C(C)C)C(=O)O | – |
| > 200 | > 200 | > 200 | > 200 | > 200 | COC(=O)/C=C/C(=O)NC[C@@H](N)C(=O)O | – |
| > 200 | > 200 | > 200 | > 200 | > 200 | COC(=O)/C=C/C(=O)NC[C@@H](N)C(=O)N[C@H](CNC(=O)/C=C/C(=O)OC)C(=O)O | – |
| > 200 | 1.56 (≈ 4.49 µM) | > 200 | > 200 | > 200 | COC(=O)/C=C/C(=O)NC[C@@H](N)C(=O)N[C@@H](CCSC)C(=O)O | Zone size (Candida albicans [4]): 31 mm; Zone size (Candida albicans [8]): 0 mm; Zone size (Candida albicans [9]): 0 mm; Zone size (Candida albicans [10]): 0 mm; Zone size (Candida albicans [5]): 35 mm |
| 25 (≈ 75.9 µM) | 0.8 (≈ 2.43 µM) | 0.4 (≈ 1.21 µM) | 100 (≈ 304 µM) | 3.12 (≈ 9.47 µM) | CCCC[C@H](N)C(=O)N[C@H](CNC(=O)/C=C/C(=O)OC)C(=O)O | Zone size (Shigella sonnei [11]): 11 mm; Zone size (Shigella sonnei [12]): 10 mm; Zone size (Bacillus pumilus [13]): 0 mm; Zone size (Bacillus pumilus [14]): 0 mm; Zone size (Shigella sonnei [15]): 0 mm; Zone size (Bacillus pumilus [16]): 0 mm |
| > 200 | 3.12 (≈ 10.9 µM) | > 200 | > 200 | > 200 | COC(=O)/C=C/C(=O)NC[C@@H](N)C(=O)N[C@@H](C)C(=O)O | – |
| > 200 | > 200 | > 200 | > 200 | > 200 | COC(=O)/C=C/C(=O)NC[C@@H](N)C(=O)NCC(=O)O | – |
| 100 (≈ 264 µM) | 50 (≈ 132 µM) | 12.5 (≈ 32.9 µM) | > 200 | 25 (≈ 65.9 µM) | COC(=O)/C=C/C(=O)NC[C@@H](NC(=O)[C@@H](N)Cc1ccc(O)cc1)C(=O)O | – |
| 50 (≈ 144 µM) | 0.8 (≈ 2.3 µM) | 3.12 (≈ 8.98 µM) | 100 (≈ 288 µM) | 3.12 (≈ 8.98 µM) | COC(=O)/C=C/C(=O)NC[C@@H](NC(=O)[C@@H](N)CCSC)C(=O)O | – |
| > 200 | 1.56 (≈ 4.29 µM) | > 200 | > 200 | > 200 | COC(=O)/C=C/C(=O)NC[C@@H](N)C(=O)N[C@@H](Cc1ccccc1)C(=O)O | – |
| 100 (≈ 317 µM) | 6.25 (≈ 19.8 µM) | > 200 | > 200 | > 200 | CCC[C@H](NC(=O)[C@H](N)CNC(=O)/C=C/C(=O)OC)C(=O)O | – |
| 100 (≈ 304 µM) | 3.12 (≈ 9.47 µM) | > 200 | > 200 | > 200 | COC(=O)/C=C/C(=O)NC[C@@H](N)C(=O)N[C@@H](CC(C)C)C(=O)O | – |
